Data: ChEMBL document CHEMBL3351742, “Novel quinazoline-urea analogues as modulators for Aβ-induced mitochondrial dysfunction: design, synthesis, and molecular docking study” (Eur J Med Chem, 2014)

Experiments:
HT-22 = assay: Inhibition of beta-amyloid peptide-induced mitochondrial permeability transition pore opening in mouse HT22 cells assessed as increase in green/red fluorescence ratio at 5 uM pre-incubated for 10 mins before Abeta peptide addition by JC-1 assay; type: cell-based; design: scale not given: the % may be the effect or the level left
Outline: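 HT-22 mouse hippocampal cells (DMEM, 10% FBS, 37 °C, 5% CO2), 30,000/well seeded a day ahead; loaded with 7.5 μM JC-1 (final) in phenol red-free Opti-MEM for 1 h 15 min at 37 °C, PBS-washed. Compound 5 μM for 10 min, then Aβ1–42 5 μM. Fluorescence read hourly for 3 h, red ex/em 530/580, green 485/530; green/red ratio change relative to Aβ alone (100%).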

[1] = Toxicity against mouse HT22 cells assessed as cell viability at 5 uM after 24 hrs by MTT assay; type: cell-based, HT-22; conditions: read-out: Activity
Outline: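 HT-22 cells, 5000/well, given compound at 5 μM without Aβ, 24 h at 37 °C. MTT added for 2 h at 37 °C, formazan dissolved in 10% Triton X-100/isopropanol with 0.1 M HCl for 1 h at room temperature; absorbance at 570 nm, vehicle-control values subtracted to derive viability.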

`Cc1ccc(NC(=O)Nc2cc3ncncc3cc2OCc2ccc(Cl)cc2)cc1` gave an Activity (HT-22) of 63%.
For `O=C(Nc1ccc(C(F)(F)F)cc1)Nc1cc2ncncc2cc1OCc1ccc(F)cc1`, the Activity (HT-22) was 81%.
`O=C(Nc1ccc(C(F)(F)F)cc1)Nc1cc2ncncc2cc1OCc1ccccc1F` gave an Activity (HT-22) of 68.6%.
Molecule `O=C(Nc1cc2ncncc2cc1OCc1ccccc1)Nc1cccc2ccccc12` has an Activity (HT-22) of 76%.
For `Cc1ccc(NC(=O)Nc2cc3ncncc3cc2OCc2ccccc2F)cc1`, the Activity (HT-22) was 26.7% and the viability at 24 h, 5 µM [1] was 131%.
For `O=C(Nc1cccc(F)c1)Nc1cc2ncncc2cc1OCc1ccccc1F`, the Activity (HT-22) was 56.9%.
With `Cc1ccc(NC(=O)Nc2cc3ncncc3cc2OCc2cccc(F)c2)cc1` the Activity (HT-22) was 81%.
`O=C(Nc1ccc(C(F)(F)F)cc1)Nc1cc2ncncc2cc1OCc1ccc(Cl)cc1` gave an Activity (HT-22) of 48%.
Work on `Cc1ccc(NC(=O)Nc2cc3ncncc3cc2OCc2ccc(F)cc2)cc1` yielded an Activity (HT-22) of 99.2%.
Molecule `O=C(Nc1cccc(Cl)c1)Nc1cc2ncncc2cc1OCc1ccc(F)cc1` has an Activity (HT-22) of 67.9%.
For `Cc1ccc(NC(=O)Nc2cc3ncncc3cc2OCc2ccccc2Cl)cc1`, the Activity (HT-22) was 54.7%.
`O=C(Nc1cccc(F)c1)Nc1cc2ncncc2cc1OCc1ccccc1` showed an Activity (HT-22) of 38% and a viability at 24 h, 5 µM [1] of 100%.
In the case of `O=C(Nc1ccccc1F)Nc1cc2ncncc2cc1OCc1ccc(Cl)cc1`, the Activity (HT-22) is reported as 24% and the viability at 24 h, 5 µM [1] is reported as 102%.
`O=C(Nc1cccc(F)c1)Nc1cc2ncncc2cc1OCc1ccc(Cl)cc1` showed an Activity (HT-22) of 29% and a viability at 24 h, 5 µM [1] of 100%.
`O=C(Nc1ccc(Cl)c(Cl)c1)Nc1cc2ncncc2cc1OCc1ccc(F)cc1` gave an Activity (HT-22) of 155%.
For `O=C(Nc1cccc(Cl)c1)Nc1cc2ncncc2cc1OCc1ccc(Cl)cc1`, the Activity (HT-22) was 64%.
For `O=C(Nc1ccc(Cl)c(Cl)c1)Nc1cc2ncncc2cc1OCc1ccc(Cl)cc1`, the Activity (HT-22) was 91%.
In the case of `Cc1ccc(NC(=O)Nc2cc3ncncc3cc2OCc2ccccc2)cc1`, the Activity (HT-22) is reported as 154%.
With `O=C(Nc1ccc(Cl)c(Cl)c1)Nc1cc2ncncc2cc1OCc1ccccc1` the Activity (HT-22) was 73%.
`O=C(Nc1ccccc1F)Nc1cc2ncncc2cc1OCc1ccccc1Cl` gave an Activity (HT-22) of 31% and a viability at 24 h, 5 µM [1] of 101%.
Work on `O=C(Nc1ccccc1F)Nc1cc2ncncc2cc1OCc1ccc(F)cc1` yielded an Activity (HT-22) of 80.3%.
With `O=C(Nc1cccc(Cl)c1)Nc1cc2ncncc2cc1OCc1ccccc1F` the Activity (HT-22) was 51.4%.
`O=C(Nc1cccc(F)c1)Nc1cc2ncncc2cc1OCc1ccc(F)cc1` showed an Activity (HT-22) of 61.5%.
`O=C(Nc1cc2ncncc2cc1OCc1ccccc1F)Nc1cccc2ccccc12` gave an Activity (HT-22) of 39.4% and a viability at 24 h, 5 µM [1] of 83%.
With `O=C(Nc1cccc(F)c1)Nc1cc2ncncc2cc1OCc1cccc(F)c1` the Activity (HT-22) was 27% and the viability at 24 h, 5 µM [1] was 104%.
